First the molecules themselves.
B1: tRNA (parent)
chain: GUUCCGUUGGCGUAAUGGUAACGCGUCUCCCUCCUAAGGAGAAGACUGCGGGUUCGAGUCCCGUACGGAACG

Fewer inactive variants are shown than the library holds.

In the RNAGym collection of RNA variant scans (doi:10.1126/science.aae0568) one finds yeast fitness data, which are given here for 167 variants.

The variants in this data set derive from B1. Put plainly: yeast fitness relative to wild type (ratio to wild type); higher = fitter; tRNA-Arg(CCU), competitive growth, 37 C, YPD. The essentials:
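Gene amplicons from the start population and from each of six end populations were read by 100-nucleotide paired-end sequencing. Those end populations came from pooled Saccharomyces cerevisiae strains carrying tRNA-Arg(CCU) gene variants at the native locus, competed in YPD at 37°C for 24 hours. Fitness relative to wild type was worked out from changes in genotype frequencies. Genotypes needed ≥ 100 starting reads, and estimates < 0.5 were set to 0.5.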
On to C24A C30G, for which the yeast fitness is at most 0.5.
To C24A A43U G52A belongs at most 0.5; to G23C C30G C49U A65C, at most 0.5; to G23U A40G, 0.682.
To C24A C29U G50A A65G C66U belongs at most 0.5; to G23U A57G, 0.665.
The same measure for G23C C27G U35G C62A: 0.59; for G23C C49G C62U: at most 0.5; for C24A C31U A36G A37G G48A U53G: 0.653.
As for C24A C31U A42C C66U, the yeast fitness is at most 0.5.
To C24A C27U C61A belongs at most 0.5; to C24A A57C C61G, at most 0.5; to G23C C55G G67A, 0.526.
To G23C C49U C62A C66A belongs at most 0.5; to C24A C33U C34A A43U C46G, at most 0.5; to G23U C24G C27U A69C, at most 0.5.
To G23C U26C C27U A42U belongs 0.566.
G23C C49G A57G A70U: the yeast fitness is at most 0.5.
To C24A A37C G38A G58C G63C belongs at most 0.5; to G23C G44C C46U G58A, at most 0.5; to G23C G39C G67A, at most 0.5.
As for C24A U35G A65C, the yeast fitness is at most 0.5.
The same measure for C24A U59G C62U A70G: 0.54; for C24A C29G G51C U54A: at most 0.5.
The same measure for G23C C30G A65C: at most 0.5; for C24A A40C: 0.658; for C24A A40G: 0.551.
To C24A G50A C66U belongs 0.5; to C24A C46A G63A, 0.793.
As to C24A C29G A69G, the yeast fitness is at most 0.5.
To C24A C49G A69C belongs at most 0.5.
For C24A A36U G41C, the yeast fitness is at most 0.5.
To G23C C31U C49U belongs 0.58.
The same measure for G23C C30U C46U: at most 0.5.
To C24A G39C A57U A70C belongs at most 0.5; to C24A C31U G56C, at most 0.5.
For C24A C33U A57U U59G, the yeast fitness was at most 0.5.
The same measure for C24A C49U C62U: 0.654.
Regarding C24A C27A A42G A69U, the yeast fitness was at most 0.5.
The same measure for C24A A36U A43C C55A G56A: at most 0.5; for C24A C31U A42C U64A: at most 0.5.
With G23C U47C C60G, the yeast fitness is at most 0.5.
To C24A U35G C46U G68A belongs at most 0.5; to C24A C66U, 0.691; to C24A C62G A70U, 0.562.
To C24A G51A C66U belongs at most 0.5; to C24A A40G G48A C49A C61G, at most 0.5; to G23C U47A, 0.705.
The same measure for G23C U47C: 0.681.
As for C24A C27A U28A, the yeast fitness was determined as 0.53.
The same measure for G23C C31G G44C U47A A69C: at most 0.5.
The same measure for G23C U35G A42U: at most 0.5; for G23C C27U A45G G52A G58A: at most 0.5.
The same measure for C24A G44C U59A: at most 0.5; for C24A A57C C60U G67C: at most 0.5.
With C24A G48C G67C, the yeast fitness was at most 0.5.
Turning to G23U A43G, the yeast fitness amounted to 0.758.
To G23U A43C belongs 0.605; to C24A C29U G50A, at most 0.5; to C24A C30U C34A A45G A57U C62U, at most 0.5.
To C24A C29U A36U C55U belongs at most 0.5; to G23C C27G U53C C62A, 0.619.
Consider G23C C29U C49A, for which the yeast fitness is at most 0.5.
To C24A C30U A45G A57U C62U belongs 0.614; to G23U U28G G50A, at most 0.5; to C24A G58A, 0.859.
To C24A G39C A70C belongs 0.601.
The same measure for C24A C49A G56C G68C: at most 0.5; for C24A A37C G38A A65G C66U: at most 0.5; for C24A: 0.747.
On to C24G, for which the yeast fitness amounted to 0.609.
The same measure for G23U A42C: 0.74; for C24A C33A G51C C62U: at most 0.5; for C24A C31A A65C: at most 0.5.
The same measure for G23C G44C C49U A57C: at most 0.5; for C24A G58C C62U: at most 0.5; for C24A U32C C33U U54C: 0.602.
On to G23C U47G C62G G68A, for which the yeast fitness is at most 0.5.
On to G23C C49U G52C C60U C61G, for which the yeast fitness was at most 0.5.
To G23C G38C C49G belongs 0.534.
The same measure for C24A A40G C61U: at most 0.5.
To C24G A36C A70C belongs 0.567; to C24A U32G A37G, at most 0.5; to C24A U32C C55A C60U, 0.698.
In the case of G23C C66U, the yeast fitness was 0.723.
The same measure for C24A C30U G38C G58C: at most 0.5.
With G23C C31U C55A, the yeast fitness is at most 0.5.
The same measure for G23C G44C C49U: at most 0.5; for C24A C29U A37U C60A C66U: at most 0.5; for C24A A42G G48C: at most 0.5.
To C24A U64G A70C belongs at most 0.5; to G23U C24G C62A, at most 0.5; to C24A U32G A36U A57C, at most 0.5.
The same measure for G23C C55G A69U: at most 0.5; for G23U A37U: at most 0.5; for G23C U26A G50A A65C: 0.533.
As for G23C C33U A43U A45C, the yeast fitness is at most 0.5.
The same measure for C24A C29G C60U: at most 0.5; for G23C C33U A42G A43C U64A C66A A69C A70C: at most 0.5; for C24A C29A G44A C46G: 0.583.
To G23C U32C belongs 0.72; to G23C U32A, 0.565.
To C24A G38C G48C belongs at most 0.5; to C24A G38C G48A, at most 0.5; to C24A A40G C49A C61G, 0.53.
In the case of G23C C34U A36U C55A, the yeast fitness amounted to 0.581.
Take C24A U28C A57U: the yeast fitness is at most 0.5.
To C24G A36C C46U G52A belongs 0.637.
The same measure for G23C C30U C34U G67C: at most 0.5; for C24A G51C G52C: at most 0.5; for C24A C55G C60G: 0.528.
To C24A C55G C60A belongs at most 0.5; to G23C G67C, 0.58; to C24A C29G C33G, 0.619.
As for G23C U26C C46G, the yeast fitness was 0.57.
As to G23C C29G A43U G50A A57G, the yeast fitness is at most 0.5.
As for C24A C33G A40C C55U G67A, the yeast fitness was at most 0.5.
To G23C C60G belongs at most 0.5.
To G23C C60U belongs at most 0.5; to G23C C60A, 0.72; to G23C U47A A57G G58C, at most 0.5.
C24A G63A U64A: the yeast fitness is at most 0.5.
To G23C U28A A36C belongs at most 0.5; to C24A G39A C60A, at most 0.5; to G23C C29G A43U G50A G68U, at most 0.5.
To G23C C33G A42U G56U C62U belongs at most 0.5; to G23C U64A, 0.564.
As for C24A A43G U54C, the yeast fitness came to 0.606.
In the case of G23C C29G A43U G50A G63A A65C, the yeast fitness was at most 0.5.
The same measure for C24A A36U A37C: at most 0.5; for C24A C31G C34U: 0.616.
To C24A C31U A42C U47C belongs at most 0.5; to G23C G39A C62G, at most 0.5.
The same measure for C24A C30U A65G A69U: at most 0.5.
Consider C24A C27U U28G G68U, for which the yeast fitness amounted to 0.529.
On to C24A C27U U54C U59C, for which the yeast fitness turned out to be 0.551.
The same measure for C24A C49U U59G C62U A70G: at most 0.5.
To G23U C30A C55G A57C C62G G68C belongs at most 0.5.
Consider G23C C61G G68C, for which the yeast fitness came out at 0.5.
To C24A G63A belongs 0.658.
Turning to C24A C33A C66A, the yeast fitness was found to be 0.533.
To C24A C29G A45G C62A A69C belongs 0.52.
The same measure for G23C C27U C30U: 0.53; for C24A U64A: 0.622.
Take C24A U64G: the yeast fitness worked out at 0.68.
To G23U A45G belongs 0.579; to C24A A45G, 0.626.
As for C24A A45U, the yeast fitness is 0.57.
For C24A A65C, the yeast fitness worked out at 0.725.
On to C24A C33G C34U G58C, for which the yeast fitness was found to be 0.551.
To C24A C29U C61U C66G belongs 0.544; to G23C U26C C27U C46U A69C, at most 0.5.
The same measure for G23C G50A C61U: at most 0.5.
To C24A C31A G63U U64G belongs at most 0.5.
Regarding C24A G38A U47A C55G C61U, the yeast fitness is at most 0.5.
In the case of C24A U26G, the yeast fitness was determined as 0.655.
The same measure for G23C G51A: 0.671; for G23C C31G C33A A57U U59A G63A: at most 0.5.
To C24A C34U G41A belongs at most 0.5.
On to G23C U54A, for which the yeast fitness is at most 0.5.
The same measure for G23C U54G: at most 0.5; for G23C U53A C55U: 0.563; for C24A C31G C34U G68A: at most 0.5.
As for G23C G58C, the yeast fitness came to 0.669.
The same measure for C24A A40G C49A: at most 0.5; for G23C C33A: at most 0.5.
To G23U C24G C27U C62G C66G belongs at most 0.5.
